According to publication PMC2695661 (The Journal of Endocrinology, 2009):
pEC50: −log10 of the molar value. “Also recorded” adds a separate entry of the source. Square brackets hold non-standard residues; d marks the D form. Peptide text beside a SMILES is read from it. pGlu = O=C1CC[C@@H](C(=O)O)N1

Columns and labels:
cGnRH-R-III [1] = target: T1, cGnRH-R-III (Gallus gallus, UniProt Q5EFE0); assay: Inositol phosphate assay, cGnRH-R-III transfected COS-7 cells; assay type: cell-based, chicken
T1 sequence (Q5EFE0 1-419): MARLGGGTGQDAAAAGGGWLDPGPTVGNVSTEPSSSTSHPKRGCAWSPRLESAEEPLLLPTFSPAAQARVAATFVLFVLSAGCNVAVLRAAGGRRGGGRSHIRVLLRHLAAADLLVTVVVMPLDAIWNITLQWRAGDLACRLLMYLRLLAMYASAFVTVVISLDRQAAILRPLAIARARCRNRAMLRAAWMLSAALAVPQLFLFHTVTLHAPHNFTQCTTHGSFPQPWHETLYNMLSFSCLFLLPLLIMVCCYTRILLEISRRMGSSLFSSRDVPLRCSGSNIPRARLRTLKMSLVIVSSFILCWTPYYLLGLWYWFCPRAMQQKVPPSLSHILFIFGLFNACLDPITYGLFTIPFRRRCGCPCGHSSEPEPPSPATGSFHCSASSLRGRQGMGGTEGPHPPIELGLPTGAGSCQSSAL
Method in brief: (§1)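 COS-7 cells were electroporated with a chicken type I or type III GnRH receptor expression construct and grown in DMEM with 10% FCS, 4 mM L-glutamine and penicillin/streptomycin at 37 °C, 5% CO2. After 24 h, cells were labelled 24 h with [3H]-myo-inositol in inositol-free DMEM. They were then washed in 25 mM HEPES-DMEM with 10 mM LiCl and stimulated 1 h at 37 °C with analogue. Antagonist mode included 1 nM GnRH-II. Reactions were stopped with 10 mM formic acid. Total inositol phosphates were eluted from Dowex with 1 M ammonium formate/0.1 M formic acid. Assays were run in triplicate and fitted by non-linear regression.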

cGnRH-R-I [2] = target: T2, cGnRH-R-I (Gallus gallus, UniProt Q9DDC9); assay: Inositol phosphate assay, cGnRH-R-I transfected COS-7 cells; assay type: cell-based, chicken
T2 sequence (Q9DDC9 1-375): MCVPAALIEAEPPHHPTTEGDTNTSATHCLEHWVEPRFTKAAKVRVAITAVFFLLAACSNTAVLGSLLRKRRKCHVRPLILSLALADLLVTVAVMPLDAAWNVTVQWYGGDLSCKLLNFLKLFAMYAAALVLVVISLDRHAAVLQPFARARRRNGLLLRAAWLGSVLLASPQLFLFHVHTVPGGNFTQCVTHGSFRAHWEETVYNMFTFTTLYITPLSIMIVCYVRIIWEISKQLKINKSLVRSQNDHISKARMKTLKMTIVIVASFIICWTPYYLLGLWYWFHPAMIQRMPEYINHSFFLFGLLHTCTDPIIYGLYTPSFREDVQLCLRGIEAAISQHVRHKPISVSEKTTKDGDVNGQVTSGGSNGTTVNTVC
Method in brief: as §1

cGnRH-R-III [3] = target: T1, cGnRH-R-III; assay: Whole cell radioligand binding assay, cGnRH-R-III transfected COS-7 cells; design: species or system chicken
cGnRH-R-I [4] = target: T2, cGnRH-R-I; assay: Whole cell radioligand binding assay, cGnRH-R-I transfected COS-7 cells; design: species or system chicken

## CC(C)C[C@H](NC(=O)[C@H](Cc1c[nH]c2ccccc12)NC(=O)CNC(=O)[C@H](Cc1ccc(O)cc1)NC(=O)[C@H](CO)NC(=O)[C@H](Cc1c[nH]c2ccccc12)NC(=O)[C@H](Cc1c[nH]cn1)NC(=O)[C@@H]1CCC(=O)N1)C(=O)N1CCC[C@H]1C(=O)NCC(N)=O [sGnRH-III] ([pGlu]HWSYGWLPG-NH2)
cGnRH-R-III [1]
  pEC50: 7.68
cGnRH-R-I [2]
  pEC50: 7.99

## GnRH-II ([pGlu]HWSHGWYPG-NH2; ends and bridges not checked; UniProt O43555 24-33, looked up)
cGnRH-R-III [3]
  fold higher affinity for GnRH-II than for cGnRH-I: 35 fold
  fold higher affinity for GnRH-II than for sGnRH-III: 16 fold
cGnRH-R-III [1]; cGnRH-R-III transfected cells
  inositol phosphate accumulation, GnRH-II relative to cGnRH-I: six times more effective
cGnRH-R-I [4]
  fold higher affinity for GnRH-II than for cGnRH-I: 21 fold
  fold higher affinity for GnRH-II than for sGnRH-III: 16 fold
cGnRH-R-I [2]; cGnRH-R-I
  inositol phosphate production potency, GnRH-II relative to cGnRH-I: four times more potent; also recorded: four times more potently
